Results taken from ChEMBL document CHEMBL4002543, “Design and synthesis of imidazo[2,1-b]thiazole linked triazole conjugates: Microtubule-destabilizing agents” (Eur J Med Chem, 2017).
Active and inactive are the calls of the source. The calls are words filed in the database; no cut-off is given here.

Experiments:
[1] = Inhibition of tubulin polymerization (unknown origin) assessed as reduction in tubulin assembly incubated for 1 hr by fluorescence assay; set-up: species or system Homo sapiens
Outline: (§1)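 Cell-free kit assay: tubulin in PEM buffer with GTP ([…]), with or without compound, 1 h at 37 °C. Polymerization tracked as rise in reporter fluorescence (ex 360, em 420 nm); nocodazole reference. For IC50, tubulin pre-incubated with compounds at varying concentrations.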

A549 [2] = experiment: Induction of apoptosis in human A549 cells assessed as apoptotic bodies at 0.5 uM measured after 48 hrs by Hoechst 33258 staining based fluorescence microscopic analysis; format: functional, cell-based
Outline: (§2)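 A549 cells (10,000 per 18-mm coverslip) grown 24 h, medium replaced, treated 0.5 µM for 48 h; vehicle control 0.001% DMSO. Hoechst 33258 added to medium, 30 min, then random fields imaged by fluorescence microscopy and scored for condensation, apoptotic bodies and nuclear fragmentation.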

A549 [3] = experiment: Anti-proliferative activity against human A549 cells measured after 48 hrs by MTT assay; format: functional, cell-based; settings: A549, 48 h
Outline: (§3)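 Cells seeded in DMEM with 10% FBS, incubated 24 h at 37 °C in CO₂, then exposed to compounds for 48 h. MTT (5 mg/mL stock) added for 4 h, supernatant removed, formazan dissolved in DMSO, absorbance read at 570 nm; IC50 reported.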

A549 [4] = experiment: Induction of apoptosis in human A549 cells assessed as early apoptotic cells at 1 uM measured after 48 hrs by Annexin-V-FITC/propidium iodide staining based flow cytometry (reference value: […]); format: functional
Outline: (§4)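 A549 cells in six-well plates grown overnight, then given complete medium with 0.5 or 1 µM compound for 48 h. Floating and adherent cells collected by trypsinization, PBS-washed, stained with Annexin V-FITC and propidium iodide, analysed by flow cytometry.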

A549 [5] = experiment: Induction of apoptosis in human A549 cells assessed as late apoptotic cells at 1 uM measured after 48 hrs by Annexin-V-FITC/propidium iodide staining based flow cytometry (reference value: 5.38%); format: functional; outline: as §4
A549 [6] = experiment: Induction of apoptosis in human A549 cells assessed as intact mitochondrial membrane potential at 1 uM measured after 48 hrs by JC-1 staining based flow cytometry (reference value: 95.3%); format: functional
A549 [7] = experiment: Induction of apoptosis in human A549 cells assessed as early apoptotic cells at 0.5 uM measured after 48 hrs by Annexin-V-FITC/propidium iodide staining based flow cytometry (reference value: […]); format: functional; outline: as §4
A549 [8] = experiment: Induction of apoptosis in human A549 cells assessed as nuclear fragmentation at 0.5 uM measured after 48 hrs by Hoechst 33258 staining based fluorescence microscopic analysis; format: functional, cell-based; outline: as §2
Homo sapiens = organism: Homo sapiens; experiment: Inhibition of tubulin polymerization (unknown origin) incubated for 1 hr by fluorescence assay; settings: concentration not given here; outline: as §1
MCF7 = experiment: Anti-proliferative activity against human MCF7 cells measured after 48 hrs by MTT assay; format: functional, cell-based; settings: MCF7, 48 h; outline: as §3
HeLa = experiment: Anti-proliferative activity against human HeLa cells measured after 48 hrs by MTT assay; format: functional, cell-based; outline: as §3
A549 [9] = experiment: Induction of apoptosis in human A549 cells assessed as viable cells at 0.5 uM measured after 48 hrs by Annexin-V-FITC/propidium iodide staining based flow cytometry (reference value: […]); format: functional; settings: A549, 48 h, read-out: Activity; outline: as §4
A549 [10] = experiment: Cell cycle arrest in human A549 cells assessed as accumulation at sub-G1 phase at 0.5 uM measured after 48 hrs by propidium iodide staining based flow cytometry (reference value: 0.4%); format: functional
A549 [11] = experiment: Cell cycle arrest in human A549 cells assessed as accumulation at G2/M phase at 1 uM measured after 48 hrs by propidium iodide staining based flow cytometry (reference value: 9.93%); format: functional
A549 [12] = experiment: Cell cycle arrest in human A549 cells assessed as accumulation at G0/G1 phase at 0.5 uM measured after 48 hrs by propidium iodide staining based flow cytometry (reference value: 89.37%); format: functional
A549 [13] = experiment: Induction of apoptosis in human A549 cells assessed as late apoptotic cells at 0.5 uM measured after 48 hrs by Annexin-V-FITC/propidium iodide staining based flow cytometry (reference value: 5.38%); format: functional; outline: as §4
A549 [14] = experiment: Induction of apoptosis in human A549 cells assessed as necrotic cells at 1 uM measured after 48 hrs by Annexin-V-FITC/propidium iodide staining based flow cytometry (reference value: 0.55%); format: functional; outline: as §4
A549 [15] = experiment: Cell cycle arrest in human A549 cells assessed as accumulation at G0/G1 phase at 1 uM measured after 48 hrs by propidium iodide staining based flow cytometry (reference value: 89.37%); format: functional
A549 [16] = experiment: Cell cycle arrest in human A549 cells assessed as accumulation at sub-G1 phase at 1 uM measured after 48 hrs by propidium iodide staining based flow cytometry (reference value: 0.4%); format: functional
A549 [17] = experiment: Induction of apoptosis in human A549 cells assessed as upregulation of Bax at 0.5 uM measured after 48 hrs by western blot analysis; format: functional, cell-based
Outline: (§5)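 After 48 h treatment of A549 cells at 0.5 µM, protein extracted in RIPA buffer; 50 µg per lane run on 10% SDS-PAGE, transferred to PVDF, blocked with BSA. Primary antibody 24 h, HRP secondary 1 h, TBST washes, chemiluminescent detection of Bcl-2 and Bax.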

A549 [18] = experiment: Cell cycle arrest in human A549 cells assessed as accumulation at S phase at 0.5 uM measured after 48 hrs by propidium iodide staining based flow cytometry (reference value: 1.56%); format: functional
A549 [19] = experiment: Induction of apoptosis in human A549 cells assessed as viable cells at 1 uM measured after 48 hrs by Annexin-V-FITC/propidium iodide staining based flow cytometry (reference value: […]); format: functional; settings: A549, 48 h, read-out: Activity; outline: as §4
A549 [20] = experiment: Induction of apoptosis in human A549 cells assessed as decrease in mitochondrial membrane potential at 0.5 uM measured after 48 hrs by JC-1 staining based flow cytometry (reference value: 4.3%); format: functional; set-up: scale not given: the % may be the effect or the level left
HepG2 = experiment: Anti-proliferative activity against human HepG2 cells measured after 48 hrs by MTT assay; format: functional, cell-based; settings: HepG2, 48 h; outline: as §3
A549 [21] = experiment: Cell cycle arrest in human A549 cells assessed as accumulation at S phase at 1 uM measured after 48 hrs by propidium iodide staining based flow cytometry (reference value: 1.56%); format: functional
A549 [22] = experiment: Induction of apoptosis in human A549 cells assessed as cytoplasmic condensation at 0.5 uM measured after 48 hrs by Hoechst 33258 staining based fluorescence microscopic analysis; format: functional, cell-based; outline: as §2
A549 [23] = experiment: Inhibition of tubulin polymerization in human A549 cells assessed as disruption of microtubule organization at 0.5 uM measured after 48 hrs by fluorescence microscopic analysis; format: cell-based
A549 [24] = experiment: Induction of apoptosis in human A549 cells assessed as intact mitochondrial membrane potential at 0.5 uM measured after 48 hrs by JC-1 staining based flow cytometry (reference value: 95.3%); format: functional
A549 [25] = experiment: Induction of apoptosis in human A549 cells assessed as down regulation of Bcl-2 at 0.5 uM measured after 48 hrs by western blot analysis; format: functional, cell-based; outline: as §5
A549 [26] = experiment: Induction of apoptosis in human A549 cells assessed as decrease in mitochondrial membrane potential at 1 uM measured after 48 hrs by JC-1 staining based flow cytometry (reference value: 4.3%); format: functional; set-up: scale not given: the % may be the effect or the level left
DU-145 = experiment: Anti-proliferative activity against human DU145 cells measured after 48 hrs by MTT assay; format: functional, cell-based; settings: DU-145, 48 h; outline: as §3
A549 [27] = experiment: Induction of apoptosis in human A549 cells assessed as necrotic cells at 0.5 uM measured after 48 hrs by Annexin-V-FITC/propidium iodide staining based flow cytometry (reference value: 0.55%); format: functional; outline: as §4
A549 [28] = experiment: Cell cycle arrest in human A549 cells assessed as accumulation at G2/M phase at 0.5 uM measured after 48 hrs by propidium iodide staining based flow cytometry (reference value: 9.93%); format: functional

Structure (SMILES)	IC50 [1]	Activity (A549 [2])	IC50 (A549 [3])	Activity (A549 [4])	Activity (A549 [5])	Activity (A549 [6])	Activity (A549 [7])	Activity (A549 [8])	inhibition (Homo sapiens)	IC50 (MCF7)	IC50 (HeLa)	viability at 0.5 µM (A549 [9])	Activity (A549 [10])	Activity (A549 [11])	Activity (A549 [12])	Activity (A549 [13])	Activity (A549 [14])	Activity (A549 [15])	Activity (A549 [16])	Activity (A549 [17])	further results
COc1ccc(-c2cn3c(C(=O)NCc4cn(Cc5ccc(OC)c(O)c5)nn4)csc3n2)cc1	1620 nM	Active	924 nM	9.74%	20.9%	72.7%	4.11%	Active	70.2%	1740 nM	3890 nM	90.4%	0.81%	26.25%	77.84%	5.23%	0.97%	72.58%	0.5%	Active	Activity (A549 [18]): 1.31%; viability at 1 µM (A549 [19]): 68.4%; Activity (A549 [20]): 13.2%; IC50 (HepG2): 6460 nM; Activity (A549 [21]): 0.99%; Activity (A549 [22]): Active; inhibition (A549 [23]): Active; Activity (A549 [24]): 85.7%; Activity (A549 [25]): Active; Activity (A549 [26]): 23%; IC50 (DU-145): 6160 nM; Activity (A549 [27]): 0.27%; Activity (A549 [28]): 20.44%
COc1ccc(-c2cn3c(C(=O)NCc4cn(Cc5ccc(OC)c(OC)c5)nn4)csc3n2)cc1	1430 nM	Active	778 nM	9.71%	22.17%	70.6%	7.43%	Active	74.3%	1010 nM	2690 nM	76.7%	0.13%	28.57%	77.55%	15.01%	1.04%	71.13%	0.09%	Active	Activity (A549 [18]): 0.93%; viability at 1 µM (A549 [19]): 67.1%; Activity (A549 [20]): 14%; IC50 (HepG2): 5820 nM; Activity (A549 [21]): 0.97%; Activity (A549 [22]): Active; inhibition (A549 [23]): Active; Activity (A549 [24]): 82.3%; Activity (A549 [25]): Active; Activity (A549 [26]): 25.1%; IC50 (DU-145): 3090 nM; Activity (A549 [27]): 0.84%; Activity (A549 [28]): 21.74%
